Values after ≈ are worked out from the molar mass of the structure shown.
Assays:
[1] = target: T1, Bombesin receptor subtype-3 (Mus musculus, UniProt O54798); assay: Agonist activity at mouse BRS3 expressed in CHO-K1 cells by IP-One HTRF assay; assay type: cell-based
T1 sequence (O54798 whole entry): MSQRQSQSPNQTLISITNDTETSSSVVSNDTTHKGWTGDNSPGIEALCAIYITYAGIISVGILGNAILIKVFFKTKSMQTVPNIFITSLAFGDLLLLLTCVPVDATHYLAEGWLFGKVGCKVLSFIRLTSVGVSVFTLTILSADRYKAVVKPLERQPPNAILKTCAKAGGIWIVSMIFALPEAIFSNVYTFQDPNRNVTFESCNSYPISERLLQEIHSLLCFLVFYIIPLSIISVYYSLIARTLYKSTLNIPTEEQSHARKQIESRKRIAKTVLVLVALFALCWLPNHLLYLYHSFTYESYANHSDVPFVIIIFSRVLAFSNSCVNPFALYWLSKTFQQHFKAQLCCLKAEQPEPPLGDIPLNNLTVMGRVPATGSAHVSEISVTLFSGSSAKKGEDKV

[2] = target: T2, Bombesin receptor subtype-3 (Homo sapiens, UniProt P32247); assay: Agonist activity at human BRS3 expressed in CHO-K1 cells by IP-One HTRF assay; assay type: cell-based
T2 sequence (P32247 whole entry): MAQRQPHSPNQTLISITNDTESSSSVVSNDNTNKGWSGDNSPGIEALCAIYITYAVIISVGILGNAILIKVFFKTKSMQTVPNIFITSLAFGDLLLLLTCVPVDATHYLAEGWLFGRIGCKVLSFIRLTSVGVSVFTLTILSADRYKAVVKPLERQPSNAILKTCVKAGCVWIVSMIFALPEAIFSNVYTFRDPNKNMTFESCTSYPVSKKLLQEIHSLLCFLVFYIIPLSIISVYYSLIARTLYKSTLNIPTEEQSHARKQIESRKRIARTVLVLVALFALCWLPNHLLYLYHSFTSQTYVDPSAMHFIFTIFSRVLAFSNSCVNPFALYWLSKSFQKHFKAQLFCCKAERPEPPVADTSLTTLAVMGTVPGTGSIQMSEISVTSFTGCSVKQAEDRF

[3] = Cmax in mouse at 30 mg/kg, po; assay type: ADME, organism-based; parameters: dose 30 mg/kg, route oral; conditions: in vivo
[4] = tested on: Mus musculus; assay: Cmax in mouse assessed as 3-[2-[(5R)-5-(carboxymethyl)-8-(trifluoromethyl)-1,2,3,5-tetrahydropyrido[2,3-e][1,4]diazepin-4-yl]-2-oxoethyl]benzoic acid inactive metabolite at 30 mg/kg, po; assay type: ADME, organism-based; parameters: dose 30 mg/kg, route oral; conditions: in vivo
Summary of the method: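 Mice acclimated 7–11 days with free access to chow and tap water, then given the ester parent orally at 30 mg/kg as a suspension in 0.5 (w/v)% methyl cellulose 400. Plasma was stored at −20 °C. The carboxylic acid metabolite was quantified in plasma by LC–MS/MS. Cmax is the average of 2 or 3 mice.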

[5] = tested on: Mus musculus; assay: Drug metabolism in mouse assessed as ratio of compound to 3-[2-[(5R)-5-(carboxymethyl)-8-(trifluoromethyl)-1,2,3,5-tetrahydropyrido[2,3-e][1,4]diazepin-4-yl]-2-oxoethyl]benzoic acid inactive metabolites at 30 mg/kg, po; assay type: ADME, organism-based; parameters: dose 30 mg/kg, route oral; conditions: in vivo
[6] = tested on: Mus musculus; assay: Drug metabolism in mouse assessed as ratio of compound to 2-[(5R)-4-[2-(3-hydroxyphenyl)acetyl]-8-(trifluoromethyl)-1,2,3,5-tetrahydropyrido[2,3-e][1,4]diazepin-5-yl]acetic acid at 30 mg/kg, po; assay type: ADME, organism-based; parameters: dose 30 mg/kg, route oral; conditions: in vivo
[7] = tested on: Mus musculus; assay: Cmax in mouse assessed as 2-[(5R)-4-[2-(3-hydroxyphenyl)acetyl]-8-(trifluoromethyl)-1,2,3,5-tetrahydropyrido[2,3-e][1,4]diazepin-5-yl]acetic acid inactive metabolite at 30 mg/kg, po; assay type: ADME, organism-based; parameters: dose 30 mg/kg, route oral; conditions: in vivo
[8] = Fraction unbound in mouse plasma; assay type: ADME, cell-free
Summary of the method: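 Unbound fraction measured in mouse plasma.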

[9] = (§1) Half life in mouse at 30 mg/kg, po; assay type: ADME, organism-based; parameters: dose 30 mg/kg, route oral; conditions: in vivo
[10] = tested on: Mus musculus; assay: Tmax in mouse assessed as 2-[(5R)-4-[2-(3-hydroxyphenyl)acetyl]-8-(trifluoromethyl)-1,2,3,5-tetrahydropyrido[2,3-e][1,4]diazepin-5-yl]acetic acid at 30 mg/kg, po; assay type: ADME, organism-based; parameters: dose 30 mg/kg, route oral; conditions: in vivo
[11] = tested on: Mus musculus; assay: AUC in mouse assessed as 2-[(5R)-4-[2-(3-Hydroxyphenyl)acetyl]-8-(trifluoromethyl)-1,2,3,5-tetrahydropyrido[2,3-e][1,4]diazepin-5-yl]acetic acid at 30 mg/kg, po; assay type: ADME, organism-based, Plasma; parameters: dose 30 mg/kg, route oral; conditions: in vivo
[12] = Tmax in mouse at 30 mg/kg, po; assay type: ADME, organism-based; parameters: dose 30 mg/kg, route oral; conditions: in vivo
[13] = Solubility of the compound in JP2; assay type: physicochemical
[14] = (§2) AUC in mouse at 30 mg/kg, po; assay type: ADME, organism-based, Plasma; parameters: dose 30 mg/kg, route oral; conditions: plasma
[15] = tested on: Mus musculus; assay: Half life in mouse assessed as 2-[(5R)-4-[2-(3-Hydroxyphenyl)acetyl]-8-(trifluoromethyl)-1,2,3,5-tetrahydropyrido[2,3-e][1,4]diazepin-5-yl]acetic acid at 30 mg/kg, po; assay type: ADME, organism-based; parameters: dose 30 mg/kg, route oral; conditions: in vivo
[16] = tested on: Canis familiaris; assay: Cardiotoxicity in beagle dog assessed as heart rate at 3 mg/kg/3 ml, iv for 30 mins; assay type: toxicity, organism-based, Canis lupus familiaris; parameters: route intravenous; conditions: in vivo, 0.5 h
Summary of the method: (§3)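 Dogs were anaesthetized with halothane (0.5–1.5% end-tidal) after iv thiopental 30 mg/kg. Compound was dispersed at 1 mg/mL in 20% hydroxypropyl-β-cyclodextrin and infused into the femoral vein at 3 mg/kg/3 mL over 30 min. Femoral artery HR and mean BP were recorded for 60 min, normalized to the 0-min value; n = 2.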

[17] = tested on: Canis familiaris; assay: Cardiotoxicity in beagle dog assessed as blood pressure at 3 mg/kg/3 ml, iv for 30 mins; assay type: toxicity, organism-based, Canis lupus familiaris; parameters: route intravenous; conditions: in vivo, 0.5 h; summary of the method: as §3
[18] = tested on: Mus musculus; assay: as §1; assay type: ADME, organism-based; parameters: dose 30 mg/kg, route oral; conditions: in vivo, BLD = below limit of detection
[19] = tested on: Mus musculus; assay: Antiobesity activity in po dosed C57BL/6N mouse assessed as anorectic effect; assay type: functional, organism-based
Summary of the method: (§4)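 Male C57BL/6N mice, 7 weeks old, were fasted 16 h, housed singly and habituated 1 h. They then received a single oral dose (1, 3, 10, 30 mg/kg) or vehicle (0.5% methylcellulose). Chow was given 1 h later and cumulative intake over 6 h was recorded. n = 4–5; Dunnett's test versus vehicle.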

[20] = tested on: Mus musculus; assay: Antiobesity activity in C57BL/6N mouse assessed as reduction in food intake at 30 mg/kg, po single dose; assay type: functional; summary of the method: as §4
[21] = tested on: Mus musculus; assay: as §2; assay type: ADME, organism-based, Plasma; parameters: dose 30 mg/kg, route oral; conditions: in vivo, BLD = below limit of detection

SMILES	EC50 [1]	EC50 [2]	Cmax [3]	Cmax [4]	Ratio [5]	Ratio [6]	Cmax [7]	also measured
CC(C)COC(=O)c1cccc(CC(=O)N2CCNc3nc(C(F)(F)F)ccc3[C@H]2CC(=O)O)c1	5.4 nM	4.2 nM	30.8 nM	2120 nM	0.0145	–	–	–
CCCCC(=O)Oc1cccc(CC(=O)N2CCNc3nc(C(F)(F)F)ccc3[C@H]2CC(=O)O)c1	35 nM	19 nM	28.5 nM	–	–	0.0175	1630 nM	–
O=C(O)C[C@@H]1c2ccc(C(F)(F)F)nc2NCCN1C(=O)Cc1cccc(O)c1	> 10000 nM	> 10000 nM	40 nM	–	–	–	–	fraction unbound [8]: > 0.3; half-life [9]: 15 min; Tmax [10]: 15 min; AUC [11]: 1230 ng·h/mL; Tmax [12]: 15 min; solubility [13]: 780 µg/mL (≈ 1910 µM); AUC [14]: 1230 ng·h/mL; t1/2 [15]: 15 min
CCCCOC(=O)c1cccc(CC(=O)N2CCNc3nc(C(F)(F)F)ccc3[C@H]2CC(=O)O)c1	5.6 nM	4 nM	28.5 nM	1630 nM	0.0175	–	–	–
CC(C)COc1cccc(CC(=O)N2CCNc3nc(C(F)(F)F)ccc3[C@H]2CC(=O)O)c1	–	–	–	–	–	–	–	Activity [16]: Toxic; Activity [17]: Toxic
CC(C)CC(=O)Oc1cccc(CC(=O)N2CCNc3nc(C(F)(F)F)ccc3[C@H]2CC(=O)O)c1	43 nM	12 nM	–	–	–	0	1260 nM	Activity [16]: Non-toxic; fraction unbound [8]: 0.108; t1/2 [18]: BLD; Activity [17]: Non-toxic; inhibition [19]: Dose-dependent effect; solubility [13]: 900 µg/mL (≈ 1820 µM); inhibition in vivo at 30 mg/kg [20]: 30%; AUC [21]: BLD
CC(C)C(=O)Oc1cccc(CC(=O)N2CCNc3nc(C(F)(F)F)ccc3[C@H]2CC(=O)O)c1	282 nM	68 nM	–	–	–	0	680 nM	–
O=C(O)C[C@@H]1c2ccc(C(F)(F)F)nc2NCCN1C(=O)Cc1cccc(OC(=O)CC2CC2)c1	81 nM	42 nM	–	–	–	0	607 nM	–
CC(C)(C)CC(=O)Oc1cccc(CC(=O)N2CCNc3nc(C(F)(F)F)ccc3[C@H]2CC(=O)O)c1	20 nM	8.7 nM	5.8 nM	–	–	0.179	32.5 nM	–
CC(C)OC(=O)c1cccc(CC(=O)N2CCNc3nc(C(F)(F)F)ccc3[C@H]2CC(=O)O)c1	45 nM	40 nM	1240 nM	918 nM	1.35	–	–	–
O=C(O)C[C@@H]1c2ccc(C(F)(F)F)nc2NCCN1C(=O)Cc1cccc(C(=O)OCC2CC2)c1	3.7 nM	3.4 nM	39.3 nM	300 nM	0.131	–	–	–
O=C(O)C[C@@H]1c2ccc(C(F)(F)F)nc2NCCN1C(=O)Cc1cccc(C(=O)O)c1	> 10000 nM	> 10000 nM	–	–	–	–	–	–
CC(C)(C)COC(=O)c1cccc(CC(=O)N2CCNc3nc(C(F)(F)F)ccc3[C@H]2CC(=O)O)c1	8.1 nM	5.6 nM	12.7 nM	197 nM	0.0643	–	–	–
